BindingDB's records for doi:10.1021/jm00001a007 (Sandoz Pharma, 1995)
Several values for one entry are separate records, joined by “and”; a condition that tells them apart may be missing. Equal values may be shown once. Where a name gives a salt, the structure may show the parent alone.

Legend:
[1] = target: T1, Alpha-2A adrenergic receptor (Bos taurus, UniProt Q28838); assay: Binding affinity towards Alpha-2 adrenergic receptor of calf brain cortex using [3H]clonidine
T1 sequence (Q28838 whole entry): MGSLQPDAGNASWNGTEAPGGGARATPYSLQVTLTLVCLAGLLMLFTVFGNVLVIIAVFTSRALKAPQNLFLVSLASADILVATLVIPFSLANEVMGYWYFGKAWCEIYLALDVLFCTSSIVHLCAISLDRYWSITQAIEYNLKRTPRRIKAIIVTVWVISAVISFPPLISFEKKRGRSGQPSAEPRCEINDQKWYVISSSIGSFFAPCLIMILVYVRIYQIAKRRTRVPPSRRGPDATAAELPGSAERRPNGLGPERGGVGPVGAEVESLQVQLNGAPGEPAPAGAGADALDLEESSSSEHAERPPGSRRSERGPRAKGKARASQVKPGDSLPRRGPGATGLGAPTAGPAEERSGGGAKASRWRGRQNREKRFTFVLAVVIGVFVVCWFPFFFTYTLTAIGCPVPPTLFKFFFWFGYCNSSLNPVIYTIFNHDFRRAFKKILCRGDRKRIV
Procedure, shortened: (§1)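 Membranes from fresh calf brain cortex. Nonspecific binding defined with 10 μM phentolamine for α1 ([3H]prazosin) and with 1 μM unlabeled clonidine for α2 ([3H]clonidine). IC50 converted to KD (Cheng–Prusoff), given as pKD.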

[2] = target: 5-hydroxytryptamine 2A receptor; assay: Binding affinity towards 5-hydroxytryptamine 2A receptor in rat cortex preparations using [3H]ketanserin
Procedure, shortened: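 5-HT2 sites: rat cortex for 2A ([3H]ketanserin), porcine choroid plexus for 2C ([3H]mesulergine). Nonspecific binding defined with 10 μM mianserin. Displacement-curve IC50 converted to KD via Cheng–Prusoff; expressed as pKD.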

D(1A) dopamine receptor = D(1A) dopamine receptor (Bos taurus, UniProt Q95136); assay: Binding affinity towards Dopamine receptor D1 of calf striatal tissue using [3H]SCH-23390
D(1A) dopamine receptor, sequence (Q95136 whole entry): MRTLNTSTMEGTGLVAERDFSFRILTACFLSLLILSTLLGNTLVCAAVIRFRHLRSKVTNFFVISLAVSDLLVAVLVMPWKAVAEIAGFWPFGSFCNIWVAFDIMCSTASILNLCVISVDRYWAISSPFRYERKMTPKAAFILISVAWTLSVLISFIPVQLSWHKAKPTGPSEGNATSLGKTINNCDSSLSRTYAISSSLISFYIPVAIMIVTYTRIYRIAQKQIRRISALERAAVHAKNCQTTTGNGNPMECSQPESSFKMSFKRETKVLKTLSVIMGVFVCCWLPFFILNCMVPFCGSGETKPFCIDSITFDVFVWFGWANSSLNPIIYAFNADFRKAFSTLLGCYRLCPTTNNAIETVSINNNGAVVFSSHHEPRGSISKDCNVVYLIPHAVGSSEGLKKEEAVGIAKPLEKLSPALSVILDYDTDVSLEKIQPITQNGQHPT
Procedure, shortened: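 Calf striatal membranes, [3H]SCH-23390. Nonspecific binding defined with 1 μM unlabeled SCH-23390. IC50 from displacement curves converted via Cheng–Prusoff to KD, expressed as pKD.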

[3] = target: T2, Alpha-1A adrenergic receptor (Bos taurus, UniProt P18130); assay: Binding affinity towards Alpha-1 adrenergic receptor of calf brain cortex using [3H]prazosin; procedure, shortened: as §1
T2 sequence (P18130 whole entry): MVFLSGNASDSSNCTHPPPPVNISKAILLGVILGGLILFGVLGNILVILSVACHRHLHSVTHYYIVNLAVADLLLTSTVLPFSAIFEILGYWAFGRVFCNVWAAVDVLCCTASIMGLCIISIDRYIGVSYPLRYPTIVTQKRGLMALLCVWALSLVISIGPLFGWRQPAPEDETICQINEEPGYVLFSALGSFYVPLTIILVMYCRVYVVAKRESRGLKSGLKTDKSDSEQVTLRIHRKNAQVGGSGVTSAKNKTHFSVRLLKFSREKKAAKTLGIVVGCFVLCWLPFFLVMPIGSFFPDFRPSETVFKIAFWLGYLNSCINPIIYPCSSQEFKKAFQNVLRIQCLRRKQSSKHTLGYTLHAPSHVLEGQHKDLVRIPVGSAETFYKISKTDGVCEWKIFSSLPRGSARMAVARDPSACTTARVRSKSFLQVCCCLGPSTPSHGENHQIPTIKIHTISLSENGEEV

D(2) dopamine receptor = D(2) dopamine receptor (Bos taurus, UniProt P20288); assay: Binding affinity towards Dopamine receptor D2 of calf striatal tissue using [3H]spiperone
D(2) dopamine receptor, sequence (P20288 whole entry): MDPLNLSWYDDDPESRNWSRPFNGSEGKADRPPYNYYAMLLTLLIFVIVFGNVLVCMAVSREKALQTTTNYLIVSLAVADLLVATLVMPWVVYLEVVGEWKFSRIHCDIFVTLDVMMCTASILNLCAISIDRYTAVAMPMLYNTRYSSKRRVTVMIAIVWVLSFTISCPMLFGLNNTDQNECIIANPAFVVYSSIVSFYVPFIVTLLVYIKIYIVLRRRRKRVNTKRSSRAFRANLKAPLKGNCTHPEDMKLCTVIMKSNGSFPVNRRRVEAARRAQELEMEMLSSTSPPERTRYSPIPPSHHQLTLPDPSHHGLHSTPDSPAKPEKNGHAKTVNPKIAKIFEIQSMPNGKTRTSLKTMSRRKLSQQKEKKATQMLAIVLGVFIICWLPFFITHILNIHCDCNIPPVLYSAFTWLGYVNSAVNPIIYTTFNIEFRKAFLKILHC
Procedure, shortened: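 Calf striatal membranes, [3H]spiperone. Cinanserin (0.5 μM) masked 5-HT2A sites; nonspecific binding defined with haloperidol (5 μM). Displacement IC50 converted to KD (Cheng–Prusoff), reported as pKD.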

For `CN1CC[C@@H]2CN3CCc4cccc(c43)[C@@H]2C1` [SDZ SER 082 FUMARATE], the Kd [1] was 999 nM and 1000 nM, the Kd [2] was 631 nM and the Kd (D(1A) dopamine receptor) was under 10000 nM. The Kd [3] was 1000 nM and 999 nM and the Kd (D(2) dopamine receptor) was under 10000 nM.
